Reference: ChEMBL document CHEMBL4513216, “Probing the Open Global Health Chemical Diversity Library for Multistage-Active Starting Points for Next-Generation Antimalarials” (ACS Infect Dis, 2020)

Experiment: Toxicity liver stage against HepG2, at 10uM
Type: cell-based
Set-up: test concentration 10 uM, cell line HepG2-A16-CD81EGFP
Conditions: human, HepG2-A16-CD81EGFP cells; read-out: INHIBITION
Method in brief: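 Uninfected HepG2-A16-CD81EGFP cells, 3 × 10^3 per well, 1536-well, plated on prespotted compound at 10 μM final, parasite-free screening media added to match infected plates; puromycin 10 μM positive, DMSO 0.5% negative; run in parallel with 48 h PbLuc assay at 37 °C, 5% CO2; viability by CellTiter-Glo luminescence, normalized to controls.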

Row | Compound | cytotoxicity at 10 µM [%]
1 | CCCn1cnc2c1CN(S(=O)(=O)c1ccc(F)cc1)[C@H](C(=O)OC)C2 | 1.2
2 | O[C@H]1COCCN(Cc2cccc(C(F)(F)F)c2)C1 | -1.8
3 | CCOCc1nc(N2CCOCC2)sc1C(=O)NCc1ccco1 | 1.64
4 | CCN(CC)C(=O)CSc1nc2nc(C)ccc2o1 | 5.73
5 | CC(C)NC(=O)CSc1nc2c(cnn2CCO)c(=O)[nH]1 | -8.72
6 | CC(C)NC(=O)N1CCCC2(CCN(c3ccsc3)C2=O)C1 (stereo not drawn) | -0.42
7 | Cc1nc(C)c2c(n1)CCN(Cc1ccsc1)CC2 | -126
8 | O=C1CCCN1Cc1ncn2c1CN(S(=O)(=O)c1cccs1)CCC2 | 4.76
9 | Cn1cc(C(=O)NCc2cn3c(n2)CN(Cc2ccncc2)CC3)cn1 | 5.71
10 | CO[C@H]1CC[C@H]2[C@H]1OCCN2C(=O)C1=CCCC1 | -131
11 | O=C(O)c1nnn(Cc2ccc(F)cc2)c1-c1cccnc1 | -6.21
12 | O=c1ccc(-c2cccs2)nn1CN1CCN(C2CCS(=O)(=O)C2)CC1 (stereo not drawn) | 9.99
13 | CCc1ccc(NC(=O)CC2Cn3ncnc3NC2=O)cc1 (stereo not drawn) | 6.47
14 | CN(C)CC1CSCCCN1C(=O)c1ccc(=O)[nH]c1 (stereo not drawn) | 2.76
15 | CC(C)N1CCn2c(nc3cc(C(N)=O)ccc32)C1 | -11.3
16 | Cc1noc([C@@]23CCO[C@@H]2CCN(C(=O)c2sccc2C)C3)n1 | -8.23
17 | O=c1cc(Cn2ccnc2)nc2n1CCCN(Cc1ccsc1)C2 | -0.808
18 | CCCNC(=O)c1nn(CC)cc1NC(=O)c1c(C)nn(C)c1C | -7.95
19 | Cc1ccc(C2NC(=O)c3cc(C(C)C)sc3N2)cc1 (stereo not drawn) | 7.96
20 | Cc1nc(C)c(C(=O)N2CCc3nnc(C4CCCCN4C)n3CC2)o1 (stereo not drawn) | 1.9
21 | Cc1cccn2c(NC(C)(C)C)c(C3CCN(C(=O)C4CC4)CC3)nc12 | 3.53
22 | O=C(NCC1CCOCC1)c1cc(-c2cccnc2)c2cnccc2n1 | 13.2
23 | O=C(c1cncs1)N1CCOC(c2cc(CCO)[nH]n2)C1 (stereo not drawn) | -0.49

Row | Compound | cytotoxicity at 10 µM [%]
24 | Cc1ncc(CN2CCC(O)(c3ccccc3F)CC2)cn1 | 0.46
25 | CCN(CC)S(=O)(=O)c1cc2c3c(c1)c(C)cc(=O)n3CC2 | 5.45
26 | Cc1nc(C2CCCCN2S(C)(=O)=O)no1 (stereo not drawn) | 9.23
27 | CC(C)OCCCNS(=O)(=O)c1ccc2c(c1)NC(=O)C(C)O2 (stereo not drawn) | 0.893
28 | CCCn1ncc(CN(Cc2cccnc2)Cc2cccs2)c1C | 1.64
29 | Cc1ccc(N(C)[C@@H]2CC[C@@H]3CN(C(=O)C4CCOCC4)C[C@@H]32)nn1 | -4.43
30 | Cc1cc(N2CCC(c3n[nH]c4nccnc34)C2)ncn1 (stereo not drawn) | -22.7
31 | NC(=O)CN1CCOCC(Cc2ccccc2)C1 (stereo not drawn) | 0.579
32 | Cc1nc(C2CCN(C(=O)c3cnc(N(C)C)nc3)CC2)c2sccn12 | -4.5
33 | CCC(CC)(CNC(=O)c1cccn1Cc1cccnc1)N(C)C | -53.6
34 | Clc1ccc(C(CNCc2cccnc2)n2cccn2)cc1 (stereo not drawn) | -5.07
35 | Cn1cc(CCC(=O)NC(c2ccc(F)cc2)C(F)(F)F)cn1 (stereo not drawn) | 1.68
36 | Cc1cc(C)n(C2CN(CCC(N)=O)C2)n1 | -5.04
37 | Cc1c(C(=O)N2CCCN(S(C)(=O)=O)CC2)cnn1C | 17.2
38 | Cc1cc(CNC(=O)Nc2ccc(C(=O)NC3CC3)cc2)no1 | -0.396
39 | CC(C)(C)C(NC(=O)CCCS(C)(=O)=O)c1ccc(F)cc1F (stereo not drawn) | 8.87
40 | CCc1ncnc(N2CCOCC2C(N)=O)c1F (stereo not drawn) | -4.73
41 | CCOC(=O)c1ccc(CNC(=O)c2ccon2)o1 | 8.64
42 | N#Cc1cccc(CN(CC(=O)N2CCCC2)CC2CCCO2)c1 (stereo not drawn) | -5.52
43 | CCOC(=O)C1CCN(C(=O)CN2CCCC2Cc2ccccc2)CC1 (stereo not drawn) | 12.7
44 | COc1ccc(CNC(=O)CCc2c(C)noc2C)cc1F | -6.87
45 | O=C(Nc1ccccn1)c1nc(N2CCCC2)ncc1Cl | -8.77
46 | COc1ccc(NC(=O)Cc2c(C)nc3c(c2C)c(=O)[nH]n3C)cn1 | 7.32

Row | Compound | cytotoxicity at 10 µM [%]
47 | Cc1cc(S(=O)(=O)Nc2cccc(I)c2)sc1C(=O)O | 3.76
48 | CC(=O)c1cccc(NS(=O)(=O)c2cc(C)c(C(=O)O)s2)c1 | 0.178
49 | Cn1cc(Br)c(=O)c(NS(=O)(=O)c2ccc(Cl)cc2)c1 | -5.28
50 | CCNC(=O)CCCC(=O)N1CCc2cc(Cl)cc(Cl)c2C1 | -15.1
51 | Cc1ccsc1C(=O)Nc1cnn(CC(=O)NC2CCCC2)c1 | -1.65
52 | Cc1ccc(F)c(NCC(C)(C)S(C)(=O)=O)c1 | -7.6
53 | CCS(=O)(=O)c1nccn1-c1cccc(F)c1 | 3.12
54 | NC(=O)NC(=O)CCn1ccc(-c2ccsc2)n1 | 8.56
55 | CC(C)OCCN(C)CC(c1cccs1)N1CCOCC1 (stereo not drawn) | -4.34
56 | c1cnn(C2CN(c3ncnc4[nH]ccc34)C2)c1 | 1.87
57 | Cn1c(C(N)=O)ccc1-c1ccccc1 | 3.18
58 | CCN(CCCNc1ncnc2cc(F)c(F)cc12)S(C)(=O)=O | 37.7
59 | Cn1c(CN2CCOC(Cn3cncn3)C2)nc2ccccc21 (stereo not drawn) | -4.76
60 | O=C(c1ccc(Br)cc1F)N1CCc2ccncc21 | -1.16
61 | CCOCCS(=O)(=O)N(CC)Cc1ccc(Cl)s1 | -6.15
62 | CN(Cc1ccco1)Cc1ccccc1CNC(=O)c1ccncc1 | -9.87
63 | Cc1c(I)cccc1C(=O)NCC1(CO)CC1 | -4.11
64 | CCN1CCN(c2ccc(F)cc2C(C)NCc2ccncc2)CC1 (stereo not drawn) | -1.4
65 | CC(C(=O)NCc1ccnc(Oc2ccc(F)cc2)c1)n1cncn1 (stereo not drawn) | -3.63
66 | Cc1cccc(N2CCC(NC(=O)CCCc3cccs3)CC2)n1 | -12.5
67 | O=C(c1cccnc1)N1CCc2c(COCC3CC3)cncc2C1 | -77.2
68 | COc1ccc([C@@H]2CN(c3cc(OC)nc(N)n3)C[C@H]2N(C)C)cc1 | 15
69 | CC(=O)Nc1ccc2nc(CN(C)Cc3noc(C)n3)ccc2c1 | 3.47

Row | Compound | cytotoxicity at 10 µM [%]
70 | COc1ccc(CN2CC[C@@]3(O)CCCC[C@H]3C2)cc1C(=O)O | -3.12
71 | O=C1NCCN1CCNc1cc(-c2ccncc2)nc2ccnn12 | -4.76
72 | CN(CC1Cc2ccccc2CN1C)C(=O)CSc1ccccn1 (stereo not drawn) | -1.32
73 | Cc1ccc(Cl)c(CN2CCN(C)C(C(=O)O)C2)c1F (stereo not drawn) | -0.0679
74 | Cc1n[nH]c(C)c1CCNC(=O)C1CCCN(Cc2ccco2)C1 (stereo not drawn) | -6.23
75 | CCc1cc(-c2nccn2-c2ccccc2CN2CCOCC2)on1 | -7.91
76 | CN(C)CCCNC(=O)C(c1cccc(F)c1)N(C)C (stereo not drawn) | -4.58
77 | COC(=O)C1CCCN1C(=O)c1cc(CC(C)C)no1 (stereo not drawn) | 14
78 | COC(=O)c1cc2n(n1)CCN(C(=O)c1csc(CN(C)C)n1)C2 | -8.44
79 | O=C(O)CC1COCCN1Cc1ccccc1-c1ccccc1 (stereo not drawn) | 12.9
80 | Cc1nc[nH]c1-c1nccn1CCN1CCCC1=O | -6.88
81 | COc1c(F)cc(-c2cn(CCn3c(C)cc(C)nc3=O)nn2)cc1Cl | -1.72
82 | CN(Cc1cccnc1)CC1CCOc2ccccc2C1 (stereo not drawn) | -4.92
83 | Cc1cc(CN2CCOCS2(=O)=O)ccc1F | -8.02
84 | Cc1nc(C)n(C2CCCN(C(=O)CCOC(C)C)C2)n1 (stereo not drawn) | -1.92
85 | CCn1cnnc1C1CCN(C(=O)c2ccoc2C)CC1 | -8.04
86 | CN(Cc1nc2c(cnn2C)c(=O)[nH]1)Cc1ccco1 | -8.11
87 | CC(C(=O)NCCN1CCCCC1)n1cncn1 (stereo not drawn) | -3.37
88 | Cc1noc(Cl)c1CCC(=O)N1CCC(Nc2cccnn2)CC1 | -2.57
89 | Cc1ccc(-c2nc(C(=O)N3CCN(C(=O)N(C)C)CC3)cs2)c(C)c1 | -7.98
90 | COc1cccc2cc(CNCc3ccnc(N(C)C)c3)oc12 | -6.87
91 | CC(c1nc(C(C)(C)C)no1)N1CCN(Cc2ccc(C#N)cc2)CC1 (stereo not drawn) | -5.38
92 | CC(=O)NC1CCCN(Cc2ccn(C)c(=O)c2)C1 (stereo not drawn) | 2.34

Row | Compound | cytotoxicity at 10 µM [%]
93 | CCN(CC)c1ccc(C(=O)N2CCCC2Cn2cc(C)cn2)cn1 (stereo not drawn) | -17.2
94 | Cc1ccccc1OCCC(=O)N1CCC(c2nncn2C)CC1 | -13.3
95 | CCc1nc(CN2CCCN(C(=O)C(CC)OC)CC2)cs1 (stereo not drawn) | -15.8
96 | CN1CCCN(C(=O)NCCNc2cnccn2)CC1 | -3.4
97 | CCOc1ccc(S(=O)(=O)NC(=O)CC2CCCO2)cc1 (stereo not drawn) | -16.3
98 | O=C(NCc1ccc2c(c1)OCO2)Nc1cccnc1N1CCCC1 | -13.4
99 | CCOCCCn1c(NC(=O)c2cnn(C)c2)nc2ccccc21 | -12.1
100 | Cc1ccc(S(=O)(=O)NC(=O)c2cccc(OCC(N)=O)c2)s1 | -9.55
101 | c1ccc(-c2ncc(CNC3CCc4ncnn4C3)cn2)cc1 (stereo not drawn) | -0.722
102 | Cc1noc([C@@H](C)NCc2ccc(F)cc2)c1C(=O)O | -5.57
103 | CN(C)S(=O)(=O)N1C[C@@H](Oc2ccccn2)[C@H]2OCCC[C@H]21 | 1.16
104 | CNC(=O)C1(CCCc2ccncc2)CCN1 (stereo not drawn) | -9.08
105 | c1cc(CN2CCC3(CC2)CC(N2CCCC2)CO3)co1 (stereo not drawn) | 2.38
106 | CN(C)Cc1nn(C)c2c1CCN(C(=O)CC1CC1)C2 | -3.86
107 | Cn1cccc1C(=O)N[C@@H]1CN(Cc2cccs2)[C@@H]2COC[C@@H]21 | 8.88
108 | Cc1nc(CN2C(=O)COC3(CCN(Cc4ccco4)CC3)C2C)cs1 (stereo not drawn) | -13.5
109 | CNC(=O)C1(CCCc2ccncc2)CCCCN1 (stereo not drawn) | -37.5
110 | c1ccc(Cn2cc3c(n2)C(CNCc2ccco2)OCC3)nc1 (stereo not drawn) | -7.85
111 | Cn1nc(Cn2cccc2)c2c1CN(Cc1ccsc1)C2 | -133
112 | CN(C)C[C@H]1OC[C@@H]2CCN(C(=O)c3ccco3)C[C@@H]21 | 4.84
113 | COCCN1C[C@@H]2CC[C@H]1CN(C(=O)CCc1n[nH]c(C)c1C)C2 | -8.92
